Results from ChEMBL document CHEMBL3392966, “Antiproliferative activity of synthetic fatty acid amides from renewable resources” (Bioorg Med Chem, 2015).
≈ marks a conversion by molar mass, not a printed value.

Tests used:
NCI-H460 [1] = assay: Antiproliferative activity against human NCI-H460 cells assessed as tumor growth inhibition after 48 hrs by sulforhodamine B assay; type: functional; conditions: NCI-H460, 48 h
Procedure, shortened: (§1)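 Tumor cells grown in RPMI 1640 with 5% fetal bovine serum, with penicillin/streptomycin in experimental cultures. Exposed in 96-well plates to samples in DMSO/RPMI at 0.25, 2.5, 25 and 250 µg/mL, 37 °C, 5% CO2, 48 h. Fixed with 50% trichloroacetic acid before (T0) and after treatment, protein stained with sulforhodamine B and read at 540 nm. GI50, TGI and LC50 in µg/mL from dose-response curves by non-linear regression.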

U-251 [2] = assay: Antiproliferative activity against human U251 cells after 48 hrs by sulforhodamine B assay; type: functional; conditions: U-251, 48 h; procedure, shortened: as §1
NCI-H460 [3] = assay: Antiproliferative activity against human NCI-H460 cells after 48 hrs by sulforhodamine B assay; type: functional; conditions: NCI-H460, 48 h; procedure, shortened: as §1
[4] = Antiproliferative activity against human PC3 cells assessed as tumor growth inhibition after 48 hrs by sulforhodamine B assay; type: functional; conditions: PC-3, 48 h; procedure, shortened: as §1
786-0 [5] = assay: Antiproliferative activity against human 786-0 cells assessed as tumor growth inhibition after 48 hrs by sulforhodamine B assay; type: functional; conditions: 786-0, 48 h; procedure, shortened: as §1
NCI/ADR-RES [6] = assay: Antiproliferative activity against human NCI/ADR-RES cells after 48 hrs by sulforhodamine B assay; type: functional; procedure, shortened: as §1
U-251 [7] = assay: Antiproliferative activity against human U251 cells assessed as tumor growth inhibition after 48 hrs by sulforhodamine B assay; type: functional; conditions: U-251, 48 h; procedure, shortened: as §1
[8] = Antiproliferative activity against human PC3 cells after 48 hrs by sulforhodamine B assay; type: functional; conditions: PC-3, 48 h; procedure, shortened: as §1
MCF7 [9] = assay: Antiproliferative activity against human MCF7 cells after 48 hrs by sulforhodamine B assay; type: functional; conditions: MCF7, 48 h; procedure, shortened: as §1
[10] = Antiproliferative activity against human OVCAR3 cells after 48 hrs by sulforhodamine B assay; type: functional; conditions: OVCAR-3, 48 h; procedure, shortened: as §1
786-0 [11] = assay: Antiproliferative activity against human 786-0 cells after 48 hrs by sulforhodamine B assay; type: functional; conditions: 786-0, 48 h; procedure, shortened: as §1
HaCaT [12] = assay: Cytotoxicity against human HaCaT cells after 48 hrs by sulforhodamine B assay; type: cell-based
NCI/ADR-RES [13] = assay: Antiproliferative activity against human NCI/ADR-RES cells assessed as tumor growth inhibition after 48 hrs by sulforhodamine B assay; type: functional; procedure, shortened: as §1
MCF7 [14] = assay: Antiproliferative activity against human MCF7 cells assessed as tumor growth inhibition after 48 hrs by sulforhodamine B assay; type: functional; conditions: MCF7, 48 h; procedure, shortened: as §1
HaCaT [15] = assay: Cytotoxicity against human HaCaT cells assessed as tumor growth inhibition after 48 hrs by sulforhodamine B assay; type: cell-based
Procedure, shortened: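 Non-tumor lines (human HaCaT keratinocytes; Vero) in RPMI 1640 with 5% FBS, with penicillin/streptomycin added to experimental cultures. 48 h exposure at 0.25–250 µg/mL (DMSO/RPMI), 37 °C, 5% CO2. TCA fixation at time zero and at end, sulforhodamine B protein stain, absorbance 540 nm. TGI (total growth inhibition) from non-linear regression of the dose-response curve.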

[16] = Antiproliferative activity against human OVCAR3 cells assessed as tumor growth inhibition after 48 hrs by sulforhodamine B assay; type: functional; conditions: OVCAR-3, 48 h; procedure, shortened: as §1

| Compound | TGI (NCI-H460 [1]) | GI50 (U-251 [2]) | GI50 (NCI-H460 [3]) | TGI [4] | TGI (786-0 [5]) | GI50 (NCI/ADR-RES [6]) | TGI (U-251 [7]) | GI50 [8] | GI50 (MCF7 [9]) | GI50 [10] | GI50 (786-0 [11]) | LC50 (HaCaT [12]) | TGI (NCI/ADR-RES [13]) | TGI (MCF7 [14]) | TGI (HaCaT [15]) | TGI [16] |
| --- | --- | --- | --- | --- | --- | --- | --- | --- | --- | --- | --- | --- | --- | --- | --- | --- |
| CCCCCCCCCCCCCCCCCC(=O)N1CCCC1 | 56.8 µg/mL (≈ 168 µM) | 8 µg/mL (≈ 23.7 µM) | 10.8 µg/mL (≈ 32 µM) | 36 µg/mL (≈ 107 µM) | 48.4 µg/mL (≈ 143 µM) | 7.1 µg/mL (≈ 21 µM) | 32.5 µg/mL (≈ 96.3 µM) | 9.4 µg/mL (≈ 27.8 µM) | 7.4 µg/mL (≈ 21.9 µM) | 7.3 µg/mL (≈ 21.6 µM) | 14 µg/mL (≈ 41.5 µM) | 6.3 µg/mL (≈ 18.7 µM) | 43.5 µg/mL (≈ 129 µM) | 39.9 µg/mL (≈ 118 µM) | 27.4 µg/mL (≈ 81.2 µM) | 68.5 µg/mL (≈ 203 µM) |
| CCCCCCCC/C=C\CCCCCCCC(=O)NCc1ccccc1 | > 250 µg/mL | 55.4 µg/mL (≈ 149 µM) | 94.9 µg/mL (≈ 255 µM) | > 250 µg/mL | > 250 µg/mL | 50.3 µg/mL (≈ 135 µM) | > 250 µg/mL | 107 µg/mL (≈ 288 µM) | 53.4 µg/mL (≈ 144 µM) | 103 µg/mL (≈ 278 µM) | 104 µg/mL (≈ 281 µM) | 92 µg/mL (≈ 248 µM) | > 250 µg/mL | > 250 µg/mL | > 250 µg/mL | > 250 µg/mL |
| CCCCCCCC/C=C/CCCCCCCC(=O)N[C@@H](C)c1ccccc1 | > 250 µg/mL |  |  | > 250 µg/mL | > 250 µg/mL |  | > 250 µg/mL |  | 110 µg/mL (≈ 286 µM) | 21.7 µg/mL (≈ 56.3 µM) |  | 24.6 µg/mL (≈ 63.8 µM) | > 250 µg/mL | > 250 µg/mL | > 250 µg/mL | > 250 µg/mL |
| CCCCCCCCCCCCCCCC(=O)NCc1ccccc1 | > 250 µg/mL |  |  | > 250 µg/mL | > 250 µg/mL |  | > 250 µg/mL |  |  |  |  |  | > 250 µg/mL | > 250 µg/mL | > 250 µg/mL | > 250 µg/mL |
| CCCCCCCC/C=C\CCCCCCCC(=O)N1CCOCC1 | 34.7 µg/mL (≈ 98.7 µM) | 2.8 µg/mL (≈ 7.96 µM) | 7.9 µg/mL (≈ 22.5 µM) | 14.8 µg/mL (≈ 42.1 µM) | 11.2 µg/mL (≈ 31.9 µM) | 3.3 µg/mL (≈ 9.39 µM) | 6.6 µg/mL (≈ 18.8 µM) | 5.2 µg/mL (≈ 14.8 µM) | 4.9 µg/mL (≈ 13.9 µM) | 4.9 µg/mL (≈ 13.9 µM) | 4.5 µg/mL (≈ 12.8 µM) | 5.3 µg/mL (≈ 15.1 µM) | 10.6 µg/mL (≈ 30.2 µM) | 13.1 µg/mL (≈ 37.3 µM) | 23.2 µg/mL (≈ 66 µM) | 13.9 µg/mL (≈ 39.5 µM) |
| CCCCC/C=C\C/C=C\CCCCCCCC(=O)N1CCCCC1 | 53.6 µg/mL (≈ 154 µM) | 44.2 µg/mL (≈ 127 µM) | 29.1 µg/mL (≈ 83.7 µM) | 48.9 µg/mL (≈ 141 µM) | 29.1 µg/mL (≈ 83.7 µM) | 63.2 µg/mL (≈ 182 µM) | 22.1 µg/mL (≈ 63.6 µM) | 53.6 µg/mL (≈ 154 µM) | 22.1 µg/mL (≈ 63.6 µM) | 48.9 µg/mL (≈ 141 µM) | 58.4 µg/mL (≈ 168 µM) | 4.2 µg/mL (≈ 12.1 µM) | 63.2 µg/mL (≈ 182 µM) | 44.2 µg/mL (≈ 127 µM) | 30.5 µg/mL (≈ 87.7 µM) | 58.4 µg/mL (≈ 168 µM) |
| CCCCCC[C@@H](O)C/C=C\CCCCCCCC(=O)N1CCCCC1 | 23.3 µg/mL (≈ 63.7 µM) | 14.8 µg/mL (≈ 40.5 µM) | 10.7 µg/mL (≈ 29.3 µM) | 16.6 µg/mL (≈ 45.4 µM) | 10.7 µg/mL (≈ 29.3 µM) | 22.7 µg/mL (≈ 62.1 µM) | 6.3 µg/mL (≈ 17.2 µM) | 23.3 µg/mL (≈ 63.7 µM) | 6.3 µg/mL (≈ 17.2 µM) | 16.6 µg/mL (≈ 45.4 µM) | 24.2 µg/mL (≈ 66.2 µM) | 2.6 µg/mL (≈ 7.11 µM) | 22.7 µg/mL (≈ 62.1 µM) | 14.8 µg/mL (≈ 40.5 µM) | 12.8 µg/mL (≈ 35 µM) | 24.2 µg/mL (≈ 66.2 µM) |
| CCCCCC[C@@H](O)C/C=C\CCCCCCCC(=O)N1CCOCC1 | 152 µg/mL (≈ 415 µM) | 33.1 µg/mL (≈ 90 µM) | 49.1 µg/mL (≈ 134 µM) | 72.6 µg/mL (≈ 198 µM) | 75.7 µg/mL (≈ 206 µM) | 29.4 µg/mL (≈ 80 µM) | 54.5 µg/mL (≈ 148 µM) | 38.5 µg/mL (≈ 105 µM) | 41.8 µg/mL (≈ 114 µM) | 31 µg/mL (≈ 84.3 µM) | 36 µg/mL (≈ 97.9 µM) | 41.3 µg/mL (≈ 112 µM) | 143 µg/mL (≈ 388 µM) | 116 µg/mL (≈ 314 µM) | 97.4 µg/mL (≈ 265 µM) | 62.2 µg/mL (≈ 169 µM) |
| CCCCCCCCCCCCCCCC(=O)N1CCCC1 | 33.5 µg/mL (≈ 108 µM) | 4.6 µg/mL (≈ 14.9 µM) | 5.9 µg/mL (≈ 19.1 µM) | 12.2 µg/mL (≈ 39.4 µM) | 16.1 µg/mL (≈ 52 µM) | 4.6 µg/mL (≈ 14.9 µM) | 11.4 µg/mL (≈ 36.8 µM) | 4.7 µg/mL (≈ 15.2 µM) | 4.6 µg/mL (≈ 14.9 µM) | 6.3 µg/mL (≈ 20.4 µM) | 5.5 µg/mL (≈ 17.8 µM) | 4.8 µg/mL (≈ 15.5 µM) | 30 µg/mL (≈ 96.9 µM) | 13.2 µg/mL (≈ 42.6 µM) | 12.9 µg/mL (≈ 41.7 µM) | 22.9 µg/mL (≈ 74 µM) |
| CCCCCCCCCCCCCCCC(=O)N1CCOCC1 | 91 µg/mL (≈ 280 µM) | 25 µg/mL (≈ 76.8 µM) | 34.1 µg/mL (≈ 105 µM) | 36.7 µg/mL (≈ 113 µM) | 69.9 µg/mL (≈ 215 µM) | 6.2 µg/mL (≈ 19 µM) | 55.9 µg/mL (≈ 172 µM) | 22.2 µg/mL (≈ 68.2 µM) | 15.4 µg/mL (≈ 47.3 µM) | 33.1 µg/mL (≈ 102 µM) | 33.1 µg/mL (≈ 102 µM) | 28.9 µg/mL (≈ 88.8 µM) | 70.3 µg/mL (≈ 216 µM) | 54.7 µg/mL (≈ 168 µM) | 73.7 µg/mL (≈ 226 µM) | 72.7 µg/mL (≈ 223 µM) |
